Test results from ChEMBL document CHEMBL1177685, “Novel structure-activity relationships and selectivity profiling of cage dimeric 1,4-dihydropyridines as multidrug resistance (MDR) modulators” (Bioorg Med Chem, 2010).

Legend:
Format in all cases: cell-based
[1] = molecular target: ATP-binding cassette sub-family C member 2 (Homo sapiens, UniProt Q92887); test: Inhibition of MRP2 expressed in human A2780 cells at 10 uM relative to control; conditions: a2780, 10 µM
Procedure, shortened: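 Cisplatin-induced A2780RCIS ovarian cells (maintained with cisplatin 10 ng/mL) and parental A2780P were seeded for 24 h, given fresh medium with inhibitor for 20 min at 37 °C, then carboxyfluorescein diacetate (2 µM final) for 40 min at 37 °C. After ice-cold PBS washes, 10,000 events were read by flow cytometry (488 nm excitation, 530 nm filter). MRP2 value = A2780RCIS uptake minus the MRP1-specific uptake in A2780P.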

[2] = molecular target: Multidrug resistance-associated protein 1 (Homo sapiens, UniProt P33527); test: Inhibition of MRP1 expressed in human A2780 cells at 10 uM relative to control; conditions: a2780, 10 µM
[3] = molecular target: T1, Broad substrate specificity ATP-binding cassette transporter ABCG2 (Homo sapiens, UniProt Q9UNQ0); test: Inhibition of BCRP expressed in human EPG-257RNOV cells at 1 uM relative to control
T1 sequence (Q9UNQ0 whole entry): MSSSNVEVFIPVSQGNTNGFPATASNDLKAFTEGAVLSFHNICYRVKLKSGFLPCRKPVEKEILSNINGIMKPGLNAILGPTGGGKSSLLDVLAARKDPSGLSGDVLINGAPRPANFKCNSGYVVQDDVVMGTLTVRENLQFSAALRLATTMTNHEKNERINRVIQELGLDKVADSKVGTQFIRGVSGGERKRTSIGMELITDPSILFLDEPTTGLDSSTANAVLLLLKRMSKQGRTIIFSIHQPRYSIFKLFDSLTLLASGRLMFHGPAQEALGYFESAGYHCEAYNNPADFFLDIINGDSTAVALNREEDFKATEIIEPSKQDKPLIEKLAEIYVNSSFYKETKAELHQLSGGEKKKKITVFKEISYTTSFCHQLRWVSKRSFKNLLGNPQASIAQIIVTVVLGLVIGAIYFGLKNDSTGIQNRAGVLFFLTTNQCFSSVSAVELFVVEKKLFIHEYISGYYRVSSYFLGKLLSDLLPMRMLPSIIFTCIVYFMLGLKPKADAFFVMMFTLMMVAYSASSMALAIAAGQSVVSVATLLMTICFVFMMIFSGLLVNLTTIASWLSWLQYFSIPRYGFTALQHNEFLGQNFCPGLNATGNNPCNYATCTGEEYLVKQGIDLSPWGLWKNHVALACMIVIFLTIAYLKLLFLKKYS
Procedure, shortened: (§1)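 BCRP-overexpressing EPG85-257RNOV gastric carcinoma cells (kept in medium with mitoxantrone 0.2 µg/mL), 0.5×10^6 cells/mL, exposed to inhibitor 20 min at 37 °C. Mitoxantrone (20 µM final) then added for 60 min at 37 °C. Cells trypsinized, washed in ice-cold PBS, 10,000 events read by flow cytometry (488 nm excitation, 670 nm filter). R = treated/untreated fluorescence quotient, divided by the same quotient in parental EPG85-257P.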

L5178Y [4] = test: Inhibition of Pgp expressed in mouse L5178Y cells at 1 uM relative to control
Procedure, shortened: (§2)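 L5178Y mouse T lymphoma cells transduced with human mdr1 retrovirus (colchicine-selected) and parental L5178Y, 2×10^6/mL in serum-free McCoy's 5A, preincubated with inhibitor 10 min at rt. Rhodamine 123 (5.2 µM final) added for 20 min at 37 °C. Cells washed twice, resuspended in PBS, 1×10^4 cells read by flow cytometry. R = treated/untreated fluorescence ratio, divided by the parental-line ratio.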

L5178Y [5] = test: Inhibition of Pgp expressed in mouse L5178Y cells at 10 uM relative to control; procedure, shortened: as §2
[6] = molecular target: T1, Broad substrate specificity ATP-binding cassette transporter ABCG2; test: Inhibition of BCRP expressed in human EPG-257RNOV cells at 0.1 uM relative to control; procedure, shortened: as §1

Multidrug resistance-associated protein 1, sequence (P33527 whole entry): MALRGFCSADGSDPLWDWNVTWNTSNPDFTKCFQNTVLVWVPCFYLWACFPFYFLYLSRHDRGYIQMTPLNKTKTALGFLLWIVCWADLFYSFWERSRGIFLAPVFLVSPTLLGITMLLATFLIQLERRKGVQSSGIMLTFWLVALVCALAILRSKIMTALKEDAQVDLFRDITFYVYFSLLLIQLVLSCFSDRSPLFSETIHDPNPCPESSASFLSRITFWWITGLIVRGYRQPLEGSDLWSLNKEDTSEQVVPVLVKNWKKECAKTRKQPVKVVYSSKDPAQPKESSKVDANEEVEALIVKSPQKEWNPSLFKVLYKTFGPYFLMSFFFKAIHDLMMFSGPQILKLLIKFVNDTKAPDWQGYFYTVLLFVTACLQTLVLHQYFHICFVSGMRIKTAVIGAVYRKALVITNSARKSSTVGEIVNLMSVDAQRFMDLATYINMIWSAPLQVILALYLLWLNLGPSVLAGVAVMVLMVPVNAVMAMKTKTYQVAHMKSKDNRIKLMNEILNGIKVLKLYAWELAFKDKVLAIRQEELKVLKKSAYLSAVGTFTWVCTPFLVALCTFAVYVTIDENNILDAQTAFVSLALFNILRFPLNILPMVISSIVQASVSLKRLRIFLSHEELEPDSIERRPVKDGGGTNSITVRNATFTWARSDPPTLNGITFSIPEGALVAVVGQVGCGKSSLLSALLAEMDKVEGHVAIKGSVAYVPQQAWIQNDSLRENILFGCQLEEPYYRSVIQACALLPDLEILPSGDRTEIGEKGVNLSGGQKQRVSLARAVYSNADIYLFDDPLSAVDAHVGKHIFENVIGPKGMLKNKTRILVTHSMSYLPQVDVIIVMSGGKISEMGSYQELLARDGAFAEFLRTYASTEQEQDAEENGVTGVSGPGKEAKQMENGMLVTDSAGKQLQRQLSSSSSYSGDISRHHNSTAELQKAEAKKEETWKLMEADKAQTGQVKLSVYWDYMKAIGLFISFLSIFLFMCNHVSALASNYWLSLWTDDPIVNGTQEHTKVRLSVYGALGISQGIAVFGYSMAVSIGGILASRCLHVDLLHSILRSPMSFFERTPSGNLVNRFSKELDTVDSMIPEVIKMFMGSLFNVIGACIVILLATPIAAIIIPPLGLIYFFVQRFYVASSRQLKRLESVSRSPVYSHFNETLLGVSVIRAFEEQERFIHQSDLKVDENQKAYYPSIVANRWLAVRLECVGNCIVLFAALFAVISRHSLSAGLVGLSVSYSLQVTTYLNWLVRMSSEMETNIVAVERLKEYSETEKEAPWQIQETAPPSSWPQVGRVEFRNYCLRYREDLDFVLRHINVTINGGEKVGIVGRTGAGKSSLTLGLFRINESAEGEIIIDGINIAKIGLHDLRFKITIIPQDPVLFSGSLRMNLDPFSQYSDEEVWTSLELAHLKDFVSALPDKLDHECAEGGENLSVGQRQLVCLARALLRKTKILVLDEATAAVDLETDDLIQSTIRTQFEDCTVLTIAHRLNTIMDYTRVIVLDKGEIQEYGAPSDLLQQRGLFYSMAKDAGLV
ATP-binding cassette sub-family C member 2, sequence (Q92887 whole entry): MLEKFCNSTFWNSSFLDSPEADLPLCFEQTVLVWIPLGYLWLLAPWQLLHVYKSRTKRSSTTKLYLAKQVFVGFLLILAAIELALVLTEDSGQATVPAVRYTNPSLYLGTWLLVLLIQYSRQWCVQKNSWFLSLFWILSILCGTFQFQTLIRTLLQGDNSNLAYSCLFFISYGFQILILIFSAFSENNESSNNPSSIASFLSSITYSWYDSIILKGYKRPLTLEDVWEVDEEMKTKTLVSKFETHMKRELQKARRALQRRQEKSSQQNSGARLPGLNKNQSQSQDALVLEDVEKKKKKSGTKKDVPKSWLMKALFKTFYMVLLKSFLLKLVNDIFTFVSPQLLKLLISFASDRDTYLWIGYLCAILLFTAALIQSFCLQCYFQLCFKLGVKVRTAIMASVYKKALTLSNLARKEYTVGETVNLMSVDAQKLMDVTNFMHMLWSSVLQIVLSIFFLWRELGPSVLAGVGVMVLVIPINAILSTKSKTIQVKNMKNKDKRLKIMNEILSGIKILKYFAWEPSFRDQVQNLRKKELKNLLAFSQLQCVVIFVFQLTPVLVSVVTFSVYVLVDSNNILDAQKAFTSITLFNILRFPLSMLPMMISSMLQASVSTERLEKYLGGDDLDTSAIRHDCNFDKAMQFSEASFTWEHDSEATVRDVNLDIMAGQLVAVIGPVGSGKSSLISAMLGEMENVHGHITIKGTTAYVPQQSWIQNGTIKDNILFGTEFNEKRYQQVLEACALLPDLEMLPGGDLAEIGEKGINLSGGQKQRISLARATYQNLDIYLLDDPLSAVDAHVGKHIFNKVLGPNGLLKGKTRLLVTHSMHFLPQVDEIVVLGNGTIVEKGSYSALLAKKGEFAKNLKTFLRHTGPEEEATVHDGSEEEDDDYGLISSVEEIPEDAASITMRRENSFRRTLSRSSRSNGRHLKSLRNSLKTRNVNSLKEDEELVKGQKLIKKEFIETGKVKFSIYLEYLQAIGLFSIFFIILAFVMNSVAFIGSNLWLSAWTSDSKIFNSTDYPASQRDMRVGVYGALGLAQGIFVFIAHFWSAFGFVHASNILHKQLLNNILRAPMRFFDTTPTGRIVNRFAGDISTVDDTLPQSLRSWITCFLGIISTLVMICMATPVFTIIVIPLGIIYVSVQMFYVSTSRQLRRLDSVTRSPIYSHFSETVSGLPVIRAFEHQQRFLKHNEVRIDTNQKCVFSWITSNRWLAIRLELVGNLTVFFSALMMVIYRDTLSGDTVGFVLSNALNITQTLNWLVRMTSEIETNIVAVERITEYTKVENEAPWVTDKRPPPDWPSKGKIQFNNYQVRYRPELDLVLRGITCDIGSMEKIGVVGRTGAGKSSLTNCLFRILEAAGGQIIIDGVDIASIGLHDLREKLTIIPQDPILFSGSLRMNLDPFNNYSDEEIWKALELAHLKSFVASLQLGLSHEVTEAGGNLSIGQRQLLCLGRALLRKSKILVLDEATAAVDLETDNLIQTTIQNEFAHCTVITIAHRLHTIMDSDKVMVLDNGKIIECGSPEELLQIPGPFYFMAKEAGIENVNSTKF

Row | Structure (SMILES) | Ratio [1] | Ratio [2] | Ratio [3] | Ratio (L5178Y [4]) | Ratio (L5178Y [5]) | Ratio [6]
1 | OC[C@]12C3N(Cc4ccc(O)cc4)C4[C@@]5(CO)C(N(Cc6ccc(O)cc6)C1[C@]3(CO)[C@@H]5c1ccccc1)[C@]4(CO)[C@@H]2c1ccccc1 | 0.82 | 1.6 | 1.1 | 1.5 | 3.3 | 
2 | COc1ccc2c3c([nH]c2c1)[C@H](C=C(C)C)N1C(=O)[C@@H]2CCCN2C(=O)[C@@H]1C3 [FUMITREMORGIN] |  |  | 6 |  |  | 1.9
3 | OC[C@]12C3N(Cc4ccncc4)C4[C@@]5(CO)C(N(Cc6ccncc6)C1[C@]3(CO)[C@@H]5c1ccccc1)[C@]4(CO)[C@@H]2c1ccccc1 | 0.8 | 1.2 | 1.3 | 1.5 | 1.1 | 
4 | OC[C@]12C3N(Cc4ccccc4)C4[C@@]5(CO)C(N(Cc6ccccc6)C1[C@]3(CO)[C@@H]5c1ccccc1)[C@]4(CO)[C@@H]2c1ccccc1 | 1.02 | 2.3 | 1.9 | 4.1 | 29 | 1.1
5 | OC[C@]12C3N(Cc4ccccc4)C4[C@@]5(CO)C(N(Cc6ccccc6)C1[C@]3(CO)[C@@H]5c1ccc(O)cc1)[C@]4(CO)[C@@H]2c1ccc(O)cc1 | 0.63 | 1.8 | 1.5 | 1.3 | 1.5 | 
6 | OC[C@]12C3N(Cc4ccccc4)C4[C@@]5(CO)C(N(Cc6ccccc6)C1[C@]3(CO)[C@@H]5c1ccncc1)[C@]4(CO)[C@@H]2c1ccncc1 | 0.74 | 2.2 | 1.2 | 2.4 | 7.7 | 
7 | COc1ccc(CN2C3[C@]4(CO)C5N(Cc6ccc(OC)cc6)C6[C@@](CO)(C2[C@]6(CO)[C@H]4c2ccc(OC)cc2)[C@H](c2ccc(OC)cc2)[C@@]35CO)cc1 | 1.25 | 4.8 | 6.1 | 3.1 | 46 | 1.5
8 | OC[C@]12C3N(Cc4cccnc4)C4[C@@]5(CO)C(N(Cc6cccnc6)C1[C@]3(CO)[C@@H]5c1ccccc1)[C@]4(CO)[C@@H]2c1ccccc1 | 0.9 | 1.1 |  | 1.2 | 1.1 | 
9 | OC[C@]12C3N(Cc4ccc(OCc5ccccc5)cc4)C4[C@@]5(CO)C(N(Cc6ccc(OCc7ccccc7)cc6)C1[C@]3(CO)[C@@H]5c1ccccc1)[C@]4(CO)[C@@H]2c1ccccc1 | 0.75 | 2.5 | 1.2 | 2.3 | 28 | 
10 | COc1ccc(CN2C3[C@]4(CO)C5N(Cc6ccc(OC)cc6)C6[C@@](CO)(C2[C@]6(CO)[C@H]4c2ccccc2)[C@H](c2ccccc2)[C@@]35CO)cc1 | 1.1 | 3.4 | 3.2 | 3.5 | 13 | 1.2
11 | OC[C@]12C3N(Cc4ccccc4)C4[C@@]5(CO)C(N(Cc6ccccc6)C1[C@]3(CO)[C@@H]5c1cccc(OCc3ccccc3)c1)[C@]4(CO)[C@@H]2c1cccc(OCc2ccccc2)c1 | 0.97 | 1.9 | 2.8 | 65 | 125 | 1.3
12 | OC[C@]12C3N(Cc4ccccc4)C4[C@@]5(CO)C(N(Cc6ccccc6)C1[C@]3(CO)[C@@H]5c1cccc(O)c1)[C@]4(CO)[C@@H]2c1cccc(O)c1 | 1.05 | 1.3 | 1.1 | 1.2 | 3 | 
13 | OC[C@]12C3N(Cc4cccc(OCc5ccccc5)c4)C4[C@@]5(CO)C(N(Cc6cccc(OCc7ccccc7)c6)C1[C@]3(CO)[C@@H]5c1ccccc1)[C@]4(CO)[C@@H]2c1ccccc1 | 0.97 | 2.8 | 4.2 | 117 | 205 | 1.5
14 | COc1ccc2c(c1)c(CC(=O)O)c(C)n2C(=O)c1ccc(Cl)cc1 [INDOMETHACIN] | 0.75 | 4.1 |  |  |  | 
15 | OC[C@]12C3N(Cc4ccccc4)C4[C@@]5(CO)C(N(Cc6ccccc6)C1[C@]3(CO)[C@@H]5c1ccc(OCc3ccccc3)cc1)[C@]4(CO)[C@@H]2c1ccc(OCc2ccccc2)cc1 | 1.56 | 1 | 3.5 | 3.3 | 47 | 1.4
